Results of several laboratories.
Target: Mitogen-activated protein kinase 7 (MAPK7, Homo sapiens, UniProt Q13164)

`Cc1cc(O)c(-c2ccc([C@@H](C)CN(C)C)cc2)c2c1[nH]c(=O)c1sccc12` gave an inhibition of -0.313% (enzyme activity; inhibitor; 0.1 µM).
`C[C@]1(O)CCCN(c2nc(Nc3ccc(S(=O)(=O)N[C@H]4CC[C@H](CN5CCN(c6ccc(C7CCC(=O)NC7=O)cc6F)CC5)CC4)cc3Cl)ncc2C(F)(F)F)C1` (some centres unmarked) has a remaining binding of 18% (binding; competition with immobilised ligand; 1 µM).
The inhibition of `CC#CC(=O)N1CCC[C@H]1c1nc(-c2ccc(C(=O)Nc3ccccn3)cc2)c2c(N)nccn12` is reported as 0% (enzyme activity; inhibitor; 1 µM).
`C[C@H]1CC[C@H](n2c3cnccc3c3cnc(Nc4ccc5c(n4)CCN(C(=O)CO)C5)nc32)CC1` has a remaining signal of 92% (cell-free assay; 1 µM).
`C[C@]1(O)CCCN(c2nc(Nc3ccc(S(=O)(=O)N[C@H]4CC[C@H](CN5CCN(c6ccc(C7CCC(=O)NC7=O)cc6F)CC5)CC4)cc3F)ncc2C(F)(F)F)C1` (some centres unmarked) has a remaining binding of 37% (binding; competition with immobilised ligand; 1 µM).
`CCCCC(=O)Nc1ccc(-c2ccc3ncn(CCC)c(=O)c3c2)cn1` gave a remaining binding of 82% (binding; competition with immobilised ligand; 0.5 µM).
`COc1ccc2[nH]c3c4[nH]c5ccc(OC)cc5c4c4c(c3c2c1)C(=O)NC4=O` gave a remaining binding of 69% (binding; 1 µM).
With `CO[C@@H]1[C@H](N(C)C(=O)c2ccccc2)C[C@H]2O[C@]1(C)n1c3ccccc3c3c4c(c5c6ccccc6n2c5c31)C(=O)NC4` the inhibition was 0% (enzyme activity; inhibitor; 1 µM).
